# Reference: article PMC7683378 (Journal of autoimmunity, 2020)
# Legend:
# [1] = test system: recombinant HLA-DQ8 protein; type: binding, human; conditions: serially diluted to 0.5 μM, 48 hours at 37 °C
# Outline: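 DELFIA: recombinant HLA-DQ8 (0.012 mg/ml) with 10 μM biotinylated InsB:9-23, plus RI-D-peptide serially diluted to 0.5 μM final, 48 h at 37 °C in 0.1% BSA/PBS with 0.05% Triton. Then bound on nickel-coated plates 2 h at RT, washed, Eu-streptavidin 30 min at RT, washed, enhancement solution ~1 h. Time-resolved fluorescence gave percent inhibition.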
# [2] = test system: recombinant HLA-DQ8 protein; experiment: DELFIA immunoassay: inhibition of binding of other HLA-DQ8-binders; set-up: species or system human; conditions: biotinylated GAD65 or gliadin peptide with RI-D-peptide
# [3] = test system: 5KC cells (TCR specific for the InsB:9-23–DQ8 complex); experiment: Cellular antigen presentation assay; type: cell-based, mouse; conditions: BSM cells + 5KC cells incubated with the peptide; IL-2 by Luminex
# Outline: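 HLA-DQ8-homozygous BSM B-cells (RPMI, 10% FBS, 37 °C, 5% CO2): 10^6 cells loaded overnight with 200 μg/ml InsB:9-23 (scrambled InsB:9-23 or gliadin as negative peptides), washed twice with PBS, then given RI-D-peptide or scrambled control for 2 h at 37 °C. 5KC mouse T-hybridoma cells with human TCR added 1:1, overnight. Supernatant IL-2 by Luminex; anti-CD3/CD28 beads as positive control; 4–5 independent experiments.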
# [4] = test system: lymphocytes from immunized SJL-DQ8 mice; experiment: Ex vivo cytokine production; type: cell-based, mouse; conditions: all peptides 20 μg/ml, 48 hours, Luminex; 20 SJL-DQ8 mice
# Outline: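 Lymphocytes from spleens and draining nodes of SJL-DQ8 mice (6–8 weeks) immunised s.c. with 150 μg InsB:9-23 in CFA and boosted in IFA. Plated at 2×10^5 cells/well in RPMI/10% FBS with medium, InsB:9-23 with or without RI-D-peptides or scrambled versions, or scrambled InsB:9-23, all at 20 μg/ml. Supernatants taken at 48 h, kept at −80 °C, cytokines by mouse Milliplex Luminex panel.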
# [5] = test system: lymphocytes from immunized SJL-DQ8 mice; experiment: Ex vivo lymphocyte proliferation; type: cell-based, mouse; conditions: all peptides 20 μg/ml, 5 days, flow cytometry
# Outline: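 Spleen/draining-node cells from InsB:9-23-immunised SJL-DQ8 mice, 10^6 cells at 2×10^6/ml in 0.1% BSA/PBS, labelled with 1.5 μM CFSE for 10 min at 37 °C. Quenched with ice-cold RPMI/10% FBS, 5 min on ice, washed three times. Plated at 2×10^5 cells/well with peptides at 20 μg/ml for 5 days. Flow cytometry gated on live singlets; at least triplicates; inhibition = 100 − 100 × (proliferation with/without RI-D-peptide).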
# [6] = test system: lymphocytes from immunized SJL-DQ8 mice; experiment: ELISPOT of IL-2 and IFN-γ secretion by lymphocytes of immunized SJL-DQ8 mice; type: cell-based, mouse; conditions: 5X10^5 lymphocytes, peptides 20 μg/ml, 48 hours
# Outline: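 SJL-DQ8 mice (6; 3 female, 3 male) immunised s.c. with 150 μg InsB:9-23 in CFA and boosted in IFA. 5×10^5 spleen/draining-node lymphocytes plated on nitrocellulose wells coated with 4 μg/ml IL-2 or 10 μg/ml anti-IFN-γ capture antibody, 48 h at 37 °C with peptides at 20 μg/ml. Biotinylated detection antibody 2 h, streptavidin-AP 1 h, BCIP/NBT development. Positive response: >20 net SFC/10^6 and P<0.05 (t-test, triplicates).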
# [7] = test system: PBMCs from HLA-DQ8 positive T1D patients; experiment: Cytokine production; type: cell-based, human; conditions: all peptides 20 μg/ml, 48 hours, Luminex; 31 new onset DQ8 positive T1D patients
# Outline: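 Fresh PBMCs from heparinised blood (Ficoll) of patients genotyped for at least one DQB*03:02 allele, seeded in RPMI/10% FBS. Stimulated 48 h with InsB:9-23 or scrambled InsB:9-23, with or without RI-D-peptides or scrambled versions, all peptides at 20 μg/ml. Supernatant cytokines by Luminex, as for mouse lymphocytes. Long-standing (>10 years) DQ8 T1D patients served as controls.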
# [8] = test system: PBMCs from HLA-DQ8 positive T1D patients; experiment: Lymphocyte proliferation; type: cell-based, human; conditions: all peptides 20 μg/ml; gated on live T-cells
# Outline: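 Fresh Ficoll-isolated PBMCs from patients with at least one DQB*03:02 allele, in RPMI/10% FBS. Stimulated 48 h with InsB:9-23 or scrambled InsB:9-23, with or without RI-D-peptides or scrambled versions, all at 20 μg/ml. Proliferation by CFSE as for mouse lymphocytes, gated on live T-cells. Inhibition = 100 − 100 × (proliferation with/without RI-D-peptide).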
Sequence,Dose dependence of inhibition of InsB:9-23 binding to HLA-DQ8 [1],"Competition with other HLA-DQ8-binders (GAD65, gliadin) [2]",Activation of 5KC T-cells (IL-2 secretion) by the peptide itself [3],IFN-γ production by lymphocytes stimulated with InsB:9-23 [4],IL-2 production by lymphocytes stimulated with InsB:9-23 [4],Lymphocyte proliferation induced by InsB:9-23 (CFSE assay) [5],IFN-γ ELISPOT response to InsB:9-23 [6],IL-2 ELISPOT response to InsB:9-23 [6],IFN-γ production in PBMCs stimulated with InsB:9-23 [7],IL-2 production in PBMCs stimulated with InsB:9-23 [7],Lymphocytes proliferation in PBMCs stimulated with InsB:9-23 (CFSE assay) [8]
GGREGCVLYLAEVGG [RI-CT],dose-dependent,competed only with InsB:9-23 and not with other HLA-DQ8-binders,did not activate TCR,significantly blocked,significantly blocked,significantly suppressed,significantly decreased,significantly decreased,significantly suppressed,significantly suppressed,significantly suppressed
FFGGREGCVLYLAEVLHSG [RI-EXT],dose-dependent,competed only with InsB:9-23 and not with other HLA-DQ8-binders,did not activate TCR,significantly blocked,significantly blocked,significantly suppressed,significantly decreased,significantly decreased,significantly suppressed,significantly suppressed,significantly suppressed
